What all share (assay type): functional
Assay [1] concerns Escherichia coli. Description: Antibacterial activity against Escherichia coli ATCC 25922 at 0.2 umol/disk after 24 hrs by agar plate diffusion assay. A digest of the protocol:
(§1)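 Paper disks 5 mm across loaded with 0.2 µmol of each isolated compound, placed on agar plates seeded with the test bacterium (B. subtilis 168, S. aureus ATCC 25923, E. coli ATCC 25922 or E. coli HB 101). Read-out is the diameter of the inhibition zone in mm.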

The test system of the next assay is Staphylococcus aureus. As to the kind of experiment: Antibacterial activity against Staphylococcus aureus ATCC 25923 at 0.2 umol/disk after 24 hrs by agar plate diffusion assay. In short, it runs like this: as §1
The test system of assay [2] is Escherichia coli. As to the kind of experiment: Antibacterial activity against Escherichia coli HB101 at 0.2 umol/disk after 24 hrs by agar plate diffusion assay. A digest of the protocol:
as §1

The test system of another assay is Bacillus subtilis. As to the kind of experiment: Antibacterial activity against Bacillus subtilis subsp. subtilis str. 168 at 0.2 umol/disk after 24 hrs by agar plate diffusion assay. In short, it runs like this:
as §1

As to `Nc1nc([C@@H]2c3[nH]c(N)nc3C[C@H](CNC(=O)c3cc(Br)c[nH]3)[C@H]2CNC(=O)c2cc(Br)c[nH]2)c[nH]1.O=C(O)C(F)(F)F.O=C(O)C(F)(F)F` [AGELIFERIN], the “inhibition zone (IZ)” value in the assay on Escherichia coli [1] is given as 8 mm; in the assay with Staphylococcus aureus, 11 mm; in the assay on Escherichia coli [2], 11 mm; with Bacillus subtilis it was 14 mm.
As for `Cl.Cl.Nc1ncc([C@H]2[C@H](CNC(=O)c3ccc[nH]3)[C@@H](CNC(=O)c3ccc[nH]3)[C@@H]2c2cnc(N)[nH]2)[nH]1` [DEBROMOSCEPTRIN], the “inhibition zone (IZ)” value in the assay on Bacillus subtilis came to 10 mm.
On the same count and under the same terms, next, `COC(=O)[C@H]1[C@H](CNC(=O)c2cc(Br)c[nH]2)[C@@H](CNC(=O)c2cc(Br)c[nH]2)[C@@H]1c1c[nH]c(N)n1.O=C(O)C(F)(F)F` [NAKAMURIC ACID METHYL ESTER]: 9 mm; `Nc1nc([C@H]2[C@H](CNC(=O)c3cc(Br)c[nH]3)[C@@H](CNC(=O)c3cc(Br)c[nH]3)[C@@H]2C(=O)O)c[nH]1.O=C(O)C(F)(F)F` [NAKAMURIC ACID]: 9 mm.
For `Nc1nc([C@H]2[C@H](CNC(=O)c3cc(Br)c[nH]3)[C@@H](CNC(=O)c3cc(Br)c[nH]3)[C@@H]2c2c[nH]c(N)n2)c[nH]1.O=C(O)C(F)(F)F.O=C(O)C(F)(F)F` [SCEPTRIN (TFA SALT)], the “inhibition zone (IZ)” value with Escherichia coli [1] was 9 mm; in the assay with Staphylococcus aureus, 16 mm; in the assay with Escherichia coli [2], 13 mm; in the assay on Bacillus subtilis it was 16 mm.

These data come from ChEMBL document CHEMBL1144112, “New bromopyrrole alkaloids from the Indopacific sponge Agelas nakamurai” (1999).
